This is an account of results in article PMC10162598 (Asian Pacific Journal of Cancer Prevention : APJCP, 2023).

In brackets after ≈: the same amount, converted by molar mass. Several values for one entry are separate records, joined by “and”; a condition that tells them apart may be missing. Equal entries are not always repeated.

Experiment [1] relates to HuCCT-1 (CCA cell line). In words: Antiproliferative MTT assay, HuCCT-1. The format is cell-based, human. The conditions noted are these: for IC25 (concentration that inhibits cell growth by 25%) / IC50 (concentration that inhibits cell growth by 50%): HuCCT-1, MTT, 72 hours, mean±SD; for Selectivity index (SI): ratio of the IC50 in HuCCT-1 and OUMS-36T-1 cells. The method in brief:
(§1)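 Cells (8,000/well; HuCCT-1 in RPMI-1640, OUMS-36T-1 in DMEM, both with 10% FBS) were preincubated 24 h at 37°C, 5% CO2, then exposed to test compound for 72 h. Natural product range was 1.95–250 µg/ml. MTT (5 mg/ml stock) was added for 3.5 h, formazan dissolved in DMSO, and A590 read. IC25/IC50 came from dose-response analysis. SI = HuCCT-1 vs OUMS-36T-1 IC50 ratio. Three experiments, triplicate.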

Experiment [2] deals with OUMS-36T-1 (normal human cell line). In words: Antiproliferative MTT assay, OUMS-36T-1. The format is cell-based. The conditions noted are these: OUMS-36T-1, MTT, 72 hours, mean±SD. The method in brief: as §1
Experiment [3] has as its system Notch1 receptor. Kind of experiment: RT-PCR mRNA expression of Notch1 receptor in HuCCT-1. The format is cell-based, human. The following applies: HuCCT-1, 72 hours.
Experiment [4] relates to YAP. Kind of experiment: RT-PCR mRNA expression of YAP in HuCCT-1. It counts as cell-based, human. The conditions noted are these: HuCCT-1, 72 hours.
The test system of experiment [5] is mTOR. In words: Western blot protein expression of mTOR in HuCCT-1. It counts as cell-based, human. The conditions noted are these: HuCCT-1, 72 hours, at IC25. A digest of the protocol:
(§2)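 After 72 h exposure to test compound, HuCCT-1 cells were lysed in RIPA buffer with protease inhibitor, and protein was quantified by BCA. Lysates were resolved by SDS-PAGE and transferred to nitrocellulose. Membranes were probed overnight with primary antibodies (target and β-actin), then an AP-conjugated anti-rabbit secondary. Bands were quantified by densitometry. Three experiments, each in triplicate.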

The subject of experiment [6] is YAP. In words: Western blot protein expression of YAP in HuCCT-1. The format is cell-based, human. The conditions noted are these: HuCCT-1, 72 hours, at IC25. The method in brief: as §2
Experiment [7] relates to JAG1 ligand. Kind of experiment: RT-PCR mRNA expression of JAG1 ligand in HuCCT-1. It counts as cell-based, human. The following applies: HuCCT-1, 72 hours, at IC25.
Experiment [8] has as its system PI3K. In words: RT-PCR mRNA expression of PI3K in HuCCT-1. The format is cell-based, human. The following applies: HuCCT-1, 72 hours.
Experiment [9] relates to JAG1 ligand. In words: Western blot protein expression of JAG1 ligand in HuCCT-1. The format is cell-based, human. The conditions noted are these: HuCCT-1, 72 hours, at IC25. A digest of the protocol:
as §2

Experiment [10] has as its system PI3K. In words: Western blot protein expression of PI3K in HuCCT-1. The format is cell-based, human. The conditions noted are these: HuCCT-1, 72 hours, at IC50. The method in brief: as §2

As to `C/C=C/C#CC#C/C=C/c1ccco1` [Atractylodin], the results for the “IC25 (concentration that inhibits cell growth by 25%)” value in experiment [1] and in experiment [2] were 13.44 ± 6.28 µg/mL (≈ 73.8 µM) and 10.08 ± 4.27 µg/mL (≈ 55.3 µM), respectively. Also, the “IC50 (concentration that inhibits cell growth by 50%)” value in experiment [2] is 24.47 ± 8.46 µg/mL (≈ 134 µM). Further, the “Notch1 receptor gene expression, fold of control” value in experiment [3] (at IC25 and IC50 concentrations (low and high)) is given as 0.042 fold. Besides, the “YAP gene expression, fold-change” value in [4] (at high concentration (IC50)) was 2.219 fold; in [4] (at low concentration (IC25)) it was 0.086 fold. In experiment [5], the “mTOR protein expression, fold” value turned out to be 1.67 fold. In addition, the “YAP protein expression, fold” value in experiment [6] is 0.819 fold.

Consider `C[C@H](NC(=O)Cc1cc(F)cc(F)c1)C(=O)N[C@H](C(=O)OC(C)(C)C)c1ccccc1` [DAPT], for which the “IC50 (concentration that inhibits cell growth by 50%)” value is 88.98 µg/mL and 89.88 ± 36.11 µg/mL in experiment [1]; 150.29 ± 23.79 µg/mL (≈ 348 µM) in experiment [2].

In the case of `Nc1ccn([C@@H]2O[C@H](CO)[C@@H](O)C2(F)F)c(=O)n1` [Gemcitabine], in experiment [1], the “IC25 (concentration that inhibits cell growth by 25%)” value was determined as 0.22 ± 0.35 µg/mL (≈ 0.836 µM), the “IC50 (concentration that inhibits cell growth by 50%)” value came to 4.97 ± 5.09 µg/mL (≈ 18.9 µM) and the “Selectivity index (SI)” value is on record as 14.05. Also, in [2], the “IC25 (concentration that inhibits cell growth by 25%)” value came out at 3.40 ± 5.78 µg/mL (≈ 12.9 µM). Further, in experiment [3] (at IC50), the “Notch1 receptor gene expression, fold of control” value was 0.318 fold. For the same compound, the “JAG1 ligand gene expression, fold” value in experiment [7] worked out at 1.344 fold. In addition, the “PI3K gene expression, fold” value in experiment [8] (at IC25) is on record as 1.4 fold. Moreover, the “PI3K gene expression, fold” value in [8] (at IC50) was 2.25 fold. The “JAG1 ligand protein expression, fold” value in experiment [9] worked out at 0.610 fold. Moreover, the “PI3K protein expression, fold” value in experiment [10] was found to be 0.677 fold.

Regarding `O=c1ncccn1[C@@H]1O[C@H](CO)[C@@H](O)[C@H]1O` [Zebularine], in experiment [1], the “Selectivity index (SI)” value worked out at 4.41. Further, in experiment [4] (concentration not given), the “YAP gene expression, fold-change” value is given as 0.647 fold.

In the case of `C=C1CCC[C@]2(C)CC[C@@H](C(C)(C)O)C[C@@H]12` [β-eudesmol], the “IC25 (concentration that inhibits cell growth by 25%)” value in experiment [1] was 6.37 ± 2.53 µg/mL (≈ 28.6 µM); in [2] it was 18.12 ± 7.43 µg/mL (≈ 81.5 µM). For the same compound, the “Selectivity index (SI)” value in experiment [1] was 1.68. Moreover, the “YAP gene expression, fold-change” value was 1.978 fold in [4] (at high concentration (IC50)) and 0.280 fold in experiment [4] (at low concentration (IC25)).
